Results: ChEMBL document CHEMBL1153725, “Tetrahydroquinoline derivatives as CRTH2 antagonists” (Bioorg Med Chem Lett, 2009)

How the values were obtained:
[1] = target: T1, Prostaglandin D2 receptor 2 (Homo sapiens, UniProt Q9Y5Y4); assay: Displacement of [3H]PGD2 from human CRTH2 receptor expressed in 293 cells by scintillation counting in presence of 0.5% BSA; assay type: cell-based, HEK293
T1 sequence (Q9Y5Y4 whole entry): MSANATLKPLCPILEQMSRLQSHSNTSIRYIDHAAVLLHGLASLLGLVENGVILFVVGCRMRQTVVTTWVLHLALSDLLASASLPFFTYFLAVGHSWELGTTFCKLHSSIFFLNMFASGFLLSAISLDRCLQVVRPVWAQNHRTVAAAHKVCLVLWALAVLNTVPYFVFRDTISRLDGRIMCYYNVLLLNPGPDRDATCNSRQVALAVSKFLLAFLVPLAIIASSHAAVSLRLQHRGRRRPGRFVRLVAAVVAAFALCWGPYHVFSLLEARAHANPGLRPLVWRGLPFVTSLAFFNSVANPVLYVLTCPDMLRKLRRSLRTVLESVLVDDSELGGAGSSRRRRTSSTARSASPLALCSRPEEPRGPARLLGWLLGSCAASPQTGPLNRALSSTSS
In short: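 Whole-cell binding on 293 cells stably transfected with hCRTH2. [3H]-PGD2 incubated with cells plus increasing compound concentrations in binding buffer containing 0.5% BSA. Cells washed, bound label counted by scintillation, and the concentration giving 50% inhibition of binding taken as IC50. Means of three experiments.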

[2] = target: T1, Prostaglandin D2 receptor 2; assay: Displacement of [3H]PGD2 from human CRTH2 receptor expressed in 293 cells by scintillation counting in presence of 50% human plasma; assay type: cell-based, HEK293
In short: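 Whole-cell binding on 293 cells stably transfected with hCRTH2, run in binding buffer containing 50% human plasma. [3H]-PGD2 incubated with cells and rising compound concentrations. After washing, cell-bound label measured by scintillation counting, and IC50 taken as the concentration halving binding. Means of three experiments.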

[3] = target: T2, Prostaglandin D2 receptor (Homo sapiens, UniProt Q13258); assay: Displacement of [3H]PGD2 from human DP receptor expressed in 293 cells by scintillation counting in presence of 0.5% BSA; assay type: cell-based, HEK293
T2 sequence (Q13258 whole entry): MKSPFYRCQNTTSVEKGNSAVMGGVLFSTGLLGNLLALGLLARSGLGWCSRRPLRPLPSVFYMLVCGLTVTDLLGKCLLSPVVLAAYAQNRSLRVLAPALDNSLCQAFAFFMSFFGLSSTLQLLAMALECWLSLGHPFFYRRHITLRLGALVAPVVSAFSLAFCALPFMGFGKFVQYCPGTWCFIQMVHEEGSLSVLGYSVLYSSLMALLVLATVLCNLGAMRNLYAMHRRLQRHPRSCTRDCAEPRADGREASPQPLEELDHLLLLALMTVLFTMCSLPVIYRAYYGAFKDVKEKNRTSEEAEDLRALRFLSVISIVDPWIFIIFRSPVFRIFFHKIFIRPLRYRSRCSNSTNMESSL
In short: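 hDP binding on stably transfected 293 cells. [3H]-PGD2 incubated with 293(hDP) cells and increasing compound concentrations in buffer with 0.5% BSA. After washing, remaining bound radioligand counted by scintillation, and IC50 read as the concentration giving 50% inhibition. Means of three experiments.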

Eosinophil = assay: Inhibition of PGD2-induced human eosinophil shape change by flow cytometry; assay type: functional, cell-based
In short: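 Enriched human eosinophils at 10^6 cells/mL in PBS with Ca2+/Mg2+, 0.1% BSA, 10 mM Hepes, 10 mM glucose. Antagonist or vehicle (0.05% DMSO) applied 10 min at room temperature, then 10 nM PGD2 for 10 min at 37 °C. Response expressed as % of maximal PGD2 response. Means of two experiments.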

Compound	IC50 [1] [nM]	also measured
CCN(c1ccccc1)C1CC(C)N(C(=O)c2ccccc2)c2ccccc21 (racemic)	3170	
CC(=O)N(c1ccccc1)C1CC(C)N(C(=O)c2ccc(OC(F)(F)F)cc2)c2ccccc21 (racemic)	26	IC50 [2]: > 10000 nM
CC(=O)N(c1ccccc1)C1CC(C)N(Cc2ccccc2)c2ccccc21 (racemic)	200	
CC(=O)N(c1ccccc1)C1CC(C)N(C(=O)c2ccc(Cl)cc2)c2ccccc21 (racemic)	93	
CC(=O)N(c1ccccc1)C1CC(C)N(C(=O)c2ccc(Oc3ccccc3)cc2)c2ccccc21 (racemic)	13	
CC(=O)N(c1ccccc1)[C@@H]1C[C@H](C)N(C(=O)c2ccccc2)c2ccccc21	17	IC50 [3]: > 10000 nM; IC50 [2]: 440 nM; IC50 (Eosinophil): 141 nM
CC(=O)N(c1ccccc1)C1CC(C)N(C(=O)c2ccc(C)c(C)c2)c2ccccc21 (racemic)	92	
CC(=O)N(c1ccccc1)C1CC(C)N(S(=O)(=O)c2ccccc2)c2ccccc21 (racemic)	62000	
CC(=O)N(c1ccccc1)C1CC(C)N(C(=O)Cc2ccccc2)c2ccccc21 (racemic)	1750	
CCCCC(=O)N(c1ccccc1)C1CC(C)N(C(=O)c2ccccc2)c2ccccc21 (racemic)	64	
C[C@@H]1C[C@H](N(C(=O)CCC(=O)O)c2ccccc2)c2ccccc2N1C(=O)c1ccccc1	400	IC50 [2]: 39 nM
CC(=O)N(c1ccccc1)[C@H]1C[C@H](C)N(C(=O)c2ccccc2)c2ccccc21 (racemic)	> 10000	
CC1CC(N(C(=O)c2cccc(C(=O)O)c2)c2ccccc2)c2ccccc2N1C(=O)c1ccccc1 (racemic)	40300	
CC1CC(N(C(=O)c2ccccc2)c2ccccc2)c2ccccc2N1C(=O)c1ccccc1 (racemic)	105	
C[C@H]1C[C@@H](N(C(=O)CCC(=O)O)c2ccccc2)c2ccccc2N1C(=O)c1ccccc1	3	IC50 [3]: > 10000 nM; IC50 [2]: 9 nM; IC50 (Eosinophil): 0.77 nM
CC(=O)N(c1ccccc1)C1CC(C)Nc2ccccc21 (racemic)	> 50000	
CC(=O)N(c1ccccc1)C1CC(C)N(C(=O)c2ccccc2C)c2ccccc21 (racemic)	1420	
CC1CC(N(C(=O)/C=C/C(=O)O)c2ccccc2)c2ccccc2N1C(=O)c1ccccc1 (racemic)	2280	

Compound	IC50 [1] [nM]	also measured
CC(=O)N(c1ccccc1)C1CC(C)N(C(=O)OCc2ccccc2)c2ccccc21 (racemic)	910	
CC1CC(N(C(=O)CCC(=O)O)c2ccccc2)c2ccccc2N1C(=O)c1ccccc1 (racemic)	5	IC50 [2]: 28 nM
COc1ccc(C(=O)N2c3ccccc3C(N(C(C)=O)c3ccccc3)CC2C)cc1 (racemic)	28	IC50 [2]: 130 nM
CC1CC(N(C(=O)CC(=O)O)c2ccccc2)c2ccccc2N1C(=O)c1ccccc1 (racemic)	540	
CC1CC(N(C(=O)CCCC(=O)O)c2ccccc2)c2ccccc2N1C(=O)c1ccccc1 (racemic)	22	
CC(=O)NC1CC(C)N(C(=O)c2ccccc2)c2ccccc21 (racemic)	3620	
CC1CC(Nc2ccccc2)c2ccccc2N1C(=O)c1ccccc1 (racemic)	> 50000	
CC1CC(N(C(=O)CCC(=O)ON)c2ccccc2)c2ccccc2N1C(=O)c1ccccc1 (racemic)	29	
CC(=O)N(c1ccccc1)C1CC(C)N(C(=O)c2cccc(C)c2)c2ccccc21 (racemic)	74	
CCN(C(C)=O)C1CC(C)N(C(=O)c2ccccc2)c2ccccc21 (racemic)	250	
CC(=O)N(Cc1ccccc1)C1CC(C)N(C(=O)c2ccccc2)c2ccccc21 (racemic)	430	
CC(=O)N(c1ccccc1)[C@@H]1C[C@H](C)N(C(=O)c2ccccc2)c2ccccc21 (racemic)	43	IC50 [2]: 1050 nM
CCCCC(=O)N1c2ccccc2C(N(C(C)=O)c2ccccc2)CC1C (racemic)	1460	
CC(=O)N(c1ccccc1)C1CC(C)N(C(=O)c2ccc(C(C)(C)C)cc2)c2ccccc21 (racemic)	34	
CC(=O)N(c1ccccc1)[C@H]1C[C@@H](C)N(C(=O)c2ccccc2)c2ccccc21	420	IC50 [2]: > 10000 nM
CC(=O)N(c1ccccc1)C1CC(C)N(C(=O)/C=C/c2ccccc2)c2ccccc21 (racemic)	210	
CC1CC(N(c2ccccc2)S(=O)(=O)c2ccccc2)c2ccccc2N1C(=O)c1ccccc1 (racemic)	5500	
CC(=O)N(c1ccccc1)C1CC(C)N(C(=O)c2ccc(C)cc2)c2ccccc21 (racemic)	41	
